Activity and solubility data for 2 compounds are collected here from ChEMBL document CHEMBL2151030, “Improving the solubility of a new class of antiinflammatory pharmacodynamic hybrids, that release nitric oxide and inhibit cycloxygenase-2 isoenzyme” (Eur J Med Chem, 2012).

The structures appear in SMILES notation. In brackets after ≈: the same amount, converted by molar mass.

By solubility is commonly meant the concentration that dissolves in the medium under given conditions.

The subject of series [1] is Rattus norvegicus. As to the kind of experiment: Antiinflammatory activity in rat assessed as reduction of carrageenan-induced paw pressure at 40 mg/kg, po after 60 mins post carrageenan-challenge. The series is classed as functional. More on the design: scale not given: the % may be the effect or the level left. The method, boiled down: (§1)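 Rats (Sprague-Dawley or Wistar, 150-200 g) received intraplantar carrageenan 4 h before testing, then oral compound or CMC vehicle. Paw-pressure threshold read before treatment and at 15, 30, 45 and 60 min after treatment, compared with saline and carrageenan controls.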
A general note: In the carrageenan paw model, swelling and tenderness develop within hours.

Series [2] is described as follows: Solubility of the compound in simulated gastric fluid without pepsin at pH 1.5 by HPLC analysis. Type of series: physicochemical. The essentials:
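Compound from 20 mM DMSO stock diluted 1:100 into 0.05 M simulated gastric fluid without pepsin (pH 1.5 with HCl), duplicate wells on a solubility filter plate, shaken 90 min at 300 rpm. Seven-point calibration standards from 1 to 200 μM.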

The subject of series [3] is Mus musculus. The series is described as follows: Analgesic activity in Swiss albino mouse assessed as reduction of acetic acid-induced writhing at 84 nmol/kg, po after 5 mins. More on the design: scale not given: the % may be the effect or the level left. The series is classed as functional. The essentials: (§2)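 Male Swiss albino mice (23-25 g), standard diet and water ad libitum, 23 ± 1 °C, 12 h light/dark cycle. Test compound given orally; 0.6% acetic acid (10 mL/kg) injected ip. Stretching movements counted for 10 min, beginning 5 min after administration.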
A general note: Writhing tests count abdominal constrictions after an irritant is injected.

The test system of series [4] is Rattus norvegicus. The series is described as follows: Antiinflammatory activity in rat assessed as reduction of carrageenan-induced oedema in right hind paw at 40 mg/kg, po after 4 hrs post carrageenan-challenge. The series is classed as functional. More on the design: scale not given: the % may be the effect or the level left. The method, boiled down: (§3)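 Sprague-Dawley or Wistar rats (150-200 g). Carrageenan injected intraplantar; oral treatment with test compound or CMC vehicle. Right hind paw volume measured 4 h after carrageenan and compared with saline- and carrageenan-treated controls.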

Series [5] has as its system Mus musculus. As to the kind of experiment: Analgesic activity in Swiss albino mouse assessed as reduction of acetic acid-induced writhing at 40.8 nmol/kg, po after 5 mins. Type of series: functional. More on the design: scale not given: the % may be the effect or the level left. The method, boiled down:
as §2

The test system of series [6] is Mus musculus. The series is described as follows: Analgesic activity in Swiss albino mouse assessed as reduction of acetic acid-induced writhing at 81.6 nmol/kg, po after 5 mins. The series is classed as functional. More on the design: scale not given: the % may be the effect or the level left. The essentials: as §2
Series [7] concerns Rattus norvegicus. The series is described as follows: Antiinflammatory activity in rat assessed as reduction of carrageenan-induced paw pressure at 40 mg/kg, po after 45 mins post carrageenan-challenge. Type of series: functional. More on the design: scale not given: the % may be the effect or the level left. The method, boiled down:
as §1

Series [8] is described as follows: Solubility of the compound in PBS buffer at pH 7.4 by HPLC analysis. Type of series: physicochemical. The method, boiled down:
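20 mM DMSO stocks diluted 1:100 into 0.01 M PBS pH 7.4 in duplicate wells of a solubility filter plate, shaken 90 min at 300 rpm. Seven-point calibration standards from 1 to 200 μM.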

Series [9] concerns Rattus norvegicus. The series is described as follows: Antiinflammatory activity in rat assessed as reduction of carrageenan-induced paw pressure at 40 mg/kg, po after 30 mins post carrageenan-challenge. More on the design: scale not given: the % may be the effect or the level left. The series is classed as functional. The method, boiled down: as §1
Series [10] deals with Rattus norvegicus. As to the kind of experiment: Antiinflammatory activity in rat assessed as reduction of carrageenan-induced paw pressure at 40 mg/kg, po after 15 mins post carrageenan-challenge. Details: scale not given: the % may be the effect or the level left. Type of series: functional. The method, boiled down:
as §1

For series [11], the system named is Rattus norvegicus. The series is described as follows: Antiinflammatory activity in rat assessed as reduction of carrageenan-induced oedema in right hind paw at 20 mg/kg, po after 4 hrs post carrageenan-challenge. The series is classed as functional. More on the design: scale not given: the % may be the effect or the level left. The essentials:
as §3

Series [12] relates to Mus musculus. The series is described as follows: Analgesic activity in Swiss albino mouse assessed as reduction of acetic acid-induced writhing at 42 nmol/kg, po after 5 mins. More on the design: scale not given: the % may be the effect or the level left. Type of series: functional. The essentials: as §2
The test system of series [13] is Rattus norvegicus. As to the kind of experiment: Antiinflammatory activity in rat assessed as reduction of carrageenan-induced paw pressure at 20 mg/kg, po after 60 mins post carrageenan-challenge. Type of series: functional. More on the design: scale not given: the % may be the effect or the level left. The essentials:
as §1

For series [14], the system named is Rattus norvegicus. The series is described as follows: Antiinflammatory activity in rat assessed as reduction of carrageenan-induced paw pressure at 20 mg/kg, po after 45 mins post carrageenan-challenge. More on the design: scale not given: the % may be the effect or the level left. Type of series: functional. The method, boiled down:
as §1

For series [15], the system named is Rattus norvegicus. The series is described as follows: Antiinflammatory activity in rat assessed as reduction of carrageenan-induced paw pressure at 20 mg/kg, po after 15 mins post carrageenan-challenge. The series is classed as functional. More on the design: scale not given: the % may be the effect or the level left. The essentials:
as §1

Series [16] has as its system Rattus norvegicus. The series is described as follows: Antiinflammatory activity in rat assessed as reduction of carrageenan-induced paw pressure at 20 mg/kg, po after 30 mins post carrageenan-challenge. Details: scale not given: the % may be the effect or the level left. Type of series: functional. The essentials:
as §1

The test system of series [17] is Mus musculus. As to the kind of experiment: Analgesic activity in Swiss albino mouse assessed as reduction of acetic acid-induced writhing at 21 nmol/kg, po after 5 mins. Details: scale not given: the % may be the effect or the level left. Type of series: functional. The method, boiled down:
as §2

The next series concerns Liver. As to the kind of experiment: Induction of nitrite/nitrate production in Wistar rat liver homogenates at 1 mM. Type of series: functional, tissue-based. The settings on record: TDE = time-dependent effect. The method, boiled down: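 Liver from male Wistar rats (250–350 g), perfused with cold buffer (pH 7.4), homogenized 1:5 w/v. Homogenate in K2HPO4/EDTA buffer pH 7.4 with 1 mM glutathione, NADH and NADPH at 37 °C; compound added from DMSO at 1 mM final. Aliquots at 5-120 min into H2SO4/KI; quantified against sodium nitrite calibration.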

For `Cc1c(CC(=O)OCCCO[N+](=O)[O-])cc(-c2ccc(S(C)(=O)=O)cc2)n1-c1cccc(F)c1`, the Activity was determined as 17% with Rattus norvegicus [1]; 71.2% in the series on Mus musculus [3]; 35% in the series on Rattus norvegicus [4]; 23.3% in the series with Mus musculus [5]; 26.4% in the series with Mus musculus [6]; 40% with Rattus norvegicus [7]. The Activity was 41% in the series with Rattus norvegicus [9] and 40% in the series on Rattus norvegicus [10]. In addition, the solubility in series [2] is less than 1 µM; in [8], 1.1 µM (≈ 0.54 µg/mL).
Consider `Cc1c(CC(=O)OCCO[N+](=O)[O-])cc(-c2ccc(S(C)(=O)=O)cc2)n1-c1cccc(F)c1`, for which the Activity is on record as 23% in the series with Rattus norvegicus [1]; 17% in the series with Rattus norvegicus [11]; 48.8% in the series with Mus musculus [12]; 40% with Rattus norvegicus [4]; 10% with Rattus norvegicus [13]; 29% in the series on Rattus norvegicus [14]. In addition, the Activity is listed as 18% in the series on Rattus norvegicus [15]; 35% in the series with Rattus norvegicus [16]; 60% in the series on Rattus norvegicus [7]; 80% in the series with Rattus norvegicus [9]; 50% with Rattus norvegicus [10]; 30.8% in the series with Mus musculus [17]. The Activity entry with Liver is “tde”. Besides, the solubility in series [2] was less than 1 µM; in [8], 1.6 µM (≈ 0.762 µg/mL).
